According to article PMC6893084 (Journal of thrombosis and haemostasis : JTH, 2019):
Values joined by “and” are separate entries in the source; they are usually repeats but may differ in a detail not shown here. Identical values can stand only once. Like-named read-outs stand apart in the source and are kept apart here.

Tests used:
FXIa [1] = target: T1, FXIa (Homo sapiens, UniProt P03951); assay: Direct inhibition of FXIa, S-2366 chromogenic substrate hydrolysis; assay type: biochemical
Outline: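 Full-length wild-type purified human FXIa hydrolysing chromogenic substrate S-2366 in 20 mM Tris-HCl, pH 7.4, 37 °C, with varying test compound. Activity taken as the initial rate of absorbance increase at 405 nm. A logistic dose–response equation fitted to residual protease activity gave IC50, efficacy (ΔY) and Hill slope.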

Thrombin [2] = target: T2, Thrombin (Homo sapiens, UniProt P00734); assay: Chromogenic substrate hydrolysis assay, thrombin; assay type: biochemical
Outline: (§1)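 Each purified human protease was tested against varying test compound levels under optimal conditions taken from the literature. A chromogenic substrate was used, except for FXIIIa, which used a fluorescence bisubstrate format. Protease activity versus concentration was fitted by non-linear regression to a logistic equation, giving IC50, efficacy (ΔY) and Hill slope.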

FXa = FXa (Homo sapiens, UniProt P00742); assay: Chromogenic substrate hydrolysis assay, FXa; assay type: biochemical
Outline: as §1

FVIIa/TF = FVIIa/TF (Homo sapiens, UniProt P08709); assay: Chromogenic substrate hydrolysis assay, FVIIa/TF; assay type: biochemical
Outline: as §1

FIXa = FIXa (Homo sapiens, UniProt P00740); assay: Chromogenic substrate hydrolysis assay, FIXa; assay type: biochemical
Chain of FIXa (P00740 227-461 limits assumed): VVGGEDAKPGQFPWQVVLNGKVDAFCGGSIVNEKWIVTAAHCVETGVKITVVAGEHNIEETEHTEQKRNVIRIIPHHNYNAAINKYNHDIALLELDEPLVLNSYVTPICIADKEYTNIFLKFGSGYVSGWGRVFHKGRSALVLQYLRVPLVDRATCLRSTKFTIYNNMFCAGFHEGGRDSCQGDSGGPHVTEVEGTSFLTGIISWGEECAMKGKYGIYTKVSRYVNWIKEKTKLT
Chain of FIXa (P00740 47-191 partner limits assumed): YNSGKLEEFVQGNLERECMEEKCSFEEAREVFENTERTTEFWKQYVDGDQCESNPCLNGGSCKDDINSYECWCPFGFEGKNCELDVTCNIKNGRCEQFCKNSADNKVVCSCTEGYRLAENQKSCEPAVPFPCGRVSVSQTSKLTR
Outline: as §1

FXIIa = FXIIa (Homo sapiens, UniProt P00748); assay: Chromogenic substrate hydrolysis assay, FXIIa; assay type: biochemical
Chain of FXIIa (P00748 373-615 limits assumed): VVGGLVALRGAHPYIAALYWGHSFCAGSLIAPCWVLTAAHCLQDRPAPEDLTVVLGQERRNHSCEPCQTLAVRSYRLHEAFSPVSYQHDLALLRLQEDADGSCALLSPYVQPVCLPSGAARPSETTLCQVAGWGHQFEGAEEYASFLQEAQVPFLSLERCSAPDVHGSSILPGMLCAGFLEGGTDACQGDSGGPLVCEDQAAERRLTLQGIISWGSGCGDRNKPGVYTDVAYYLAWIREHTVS
Outline: as §1

FXIIIa = FXIIIa (Homo sapiens, UniProt P00488); assay: Fluorescence-based bisubstrate assay, FXIIIa; assay type: biochemical
Outline: as §1

Plasmin = Plasmin (Homo sapiens, UniProt P00747); assay: Chromogenic substrate hydrolysis assay, plasmin; assay type: biochemical
Outline: as §1

Plasma Kallikrein = Plasma Kallikrein (Homo sapiens, UniProt P03952); assay: Chromogenic substrate hydrolysis assay, plasma kallikrein; assay type: biochemical
Outline: as §1

Trypsin = assay: Chromogenic substrate hydrolysis assay, trypsin; assay type: biochemical, human
Outline: as §1

Chymotrypsin = assay: Chromogenic substrate hydrolysis assay, chymotrypsin; assay type: biochemical, human
Outline: as §1

rFXIa-FLWT = rFXIa-FLWT (Homo sapiens, UniProt P03951); assay: Direct inhibition of recombinant full-length wild type FXIa, S-2366 hydrolysis; assay type: biochemical; conditions: pH 7.4, 37 °C
Chain of rFXIa-FLWT (P03951 388-625 limits assumed): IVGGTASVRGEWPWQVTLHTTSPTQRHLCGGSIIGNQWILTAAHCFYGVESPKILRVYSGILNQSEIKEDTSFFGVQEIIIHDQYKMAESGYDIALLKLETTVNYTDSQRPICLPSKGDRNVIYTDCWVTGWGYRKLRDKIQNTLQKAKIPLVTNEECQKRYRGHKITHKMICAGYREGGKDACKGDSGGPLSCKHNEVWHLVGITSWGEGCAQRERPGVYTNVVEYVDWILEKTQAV
Chain of rFXIa-FLWT (P03951 19-387 limits assumed): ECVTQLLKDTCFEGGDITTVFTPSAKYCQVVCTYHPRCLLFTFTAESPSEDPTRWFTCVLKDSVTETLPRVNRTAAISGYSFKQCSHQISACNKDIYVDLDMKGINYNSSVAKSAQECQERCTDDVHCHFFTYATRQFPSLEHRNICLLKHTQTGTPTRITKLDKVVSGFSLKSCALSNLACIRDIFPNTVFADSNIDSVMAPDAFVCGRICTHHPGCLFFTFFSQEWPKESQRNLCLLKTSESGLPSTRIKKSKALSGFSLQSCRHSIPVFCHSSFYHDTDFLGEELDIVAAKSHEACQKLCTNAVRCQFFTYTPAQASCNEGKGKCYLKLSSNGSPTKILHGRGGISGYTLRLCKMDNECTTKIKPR

rFXIa-FLABS1 = rFXIa-FLABS1 (Homo sapiens, UniProt P03951); assay type: biochemical
Chain of rFXIa-FLABS1 (P03951 388-625 limits assumed): as the sequence (P03951 388-625 limits assumed) above

rFXIa-FLABS2 = rFXIa-FLABS2 (Homo sapiens, UniProt P03951, K547A/R548A/R550A); assay type: biochemical
Chain of rFXIa-FLABS2 (P03951 388-625 K547A/R548A/R550A limits assumed): as the sequence (P03951 388-625 limits assumed) above, with K160A, R161A, R163A counted along it
Chain of rFXIa-FLABS2 (P03951 19-387 limits assumed): as the sequence (P03951 19-387 limits assumed) above

FXIa [3] = target: T1, FXIa; assay: Fluorescence titration, intrinsic tryptophan fluorescence of FXIa; assay type: binding
DEGR-FXIa [4] = target: T3, DEGR-FXIa (Homo sapiens, UniProt P03951); assay: Fluorescence titration, dansyl fluorescence of DEGR-FXIa; assay type: binding; conditions: pH 7.4, 37 °C
T3 sequence (P03951 388-625 limits assumed): as the sequence (P03951 388-625 limits assumed) above
T3 sequence (P03951 19-387 limits assumed): as the sequence (P03951 19-387 limits assumed) above

[5] = target: human, wild-type, full-length FXIa (Homo sapiens, UniProt P03951); assay: Michaelis-Menten kinetics of S-2366 hydrolysis by FXIa in the presence of SCI; assay type: biochemical; conditions: pH 7.4, 37 °C
Chain of human, wild-type, full-length FXIa (P03951 388-625 limits assumed): as the sequence (P03951 388-625 limits assumed) above
Chain of human, wild-type, full-length FXIa (P03951 19-387 limits assumed): as the sequence (P03951 19-387 limits assumed) above

FXIa [6] = target: T1, FXIa; assay: Competition between SCI and UFH, S-2366 hydrolysis assay; assay type: biochemical; conditions: UFH increased from 0 to 150 μM; pH 7.4, 37 °C
Outline: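 Purified full-length human FXIa hydrolysing S-2366 in 20 mM Tris-HCl, pH 7.4, 37 °C, read as initial rate of absorbance rise at 405 nm. Inhibition curves were run with unfractionated heparin at 0, 5, 50 or 150 μM. Fitted to a logistic dose–response equation for IC50, ΔY and Hill slope.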

SCI–FXIa complex = SCI–FXIa complex (Homo sapiens, UniProt P03951); assay: In vitro reversibility of SCI inhibition of FXIa by antidotes, S-2366 hydrolysis; assay type: biochemical; conditions: for restoration potency (EC50) / restoration yield (ΔY) of FXIa activity: FXIa inhibited by 2 μM of SCI, pH 7.4, 37 °C
Chain of SCI–FXIa complex (P03951 388-625 limits assumed): as the sequence (P03951 388-625 limits assumed) above
Chain of SCI–FXIa complex (P03951 19-387 limits assumed): as the sequence (P03951 19-387 limits assumed) above

human plasma [7] = assay: Activated partial thromboplastin time; assay type: biochemical
human plasma [8] = assay: Prothrombin time; assay type: biochemical; conditions: even at 150 μM
Outline: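 One-stage recalcification clotting assay of human plasma containing varying levels of test compound. Clotting was started with Thromboplastin-D and CaCl2 at 37 °C and time to clot recorded. Clotting time versus concentration was fitted with a quadratic equation to give the concentration that doubles clotting time.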

plasma = assay: Plasma clotting times in the presence of added FXI neutralizing antibody; assay type: biochemical; conditions: antibody 9 μg per 300 μL; SCI as high as 100 μM
Outline: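 Plasma APTT was measured by a one-stage recalcification assay at 37 °C, with clotting initiated by CaCl2. Plasma contained FXI-neutralizing antibody at 9 μg per 300 μL, and test compound was varied over a wide concentration range.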

human whole blood [9] = assay: Thromboelastography; conditions: ex vivo
Outline: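 Citrated human whole blood with varying levels of test compound or enoxaparin was recalcified with CaCl2 to start clotting. The cup oscillated through a 4° 45ˋ angle at 0.1 Hz. Reaction time (min), angle (deg), maximum amplitude and shear elastic modulus were recorded automatically.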

human whole blood [10] = assay: Hemostasis analysis; conditions: ex vivo
Outline: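 Citrated human whole blood was spiked with varying levels of test compound or enoxaparin and recalcified with CaCl2. A cone was lowered into the blood, and tension from platelets attaching within the fibrin meshwork was recorded automatically as platelet contractile force, thrombin generation time and clot elastic modulus.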

Rat tail bleeding = assay type: in vivo
Mouse tail bleeding = assay type: in vivo; conditions: IV 35 μg/mouse SCI vs 300 μg enoxaparin
Outline: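 Test compound or enoxaparin comparator was given IV, then the tail was transected. Blood loss (mg) and time to cessation of bleeding were measured, with n = 4–7 per group. Groups were compared by two-tailed t-tests with unequal variance.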

[11] = FeCl3-induced arterial thrombosis model in rats; assay type: in vivo, rat
Outline: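 Female Wistar rats (~250 g), under ketamine/xylazine with isoflurane maintenance. Test compound (250, 500 or 2000 μg/rat) or enoxaparin in PBS was infused into the tail vein. After 5 min, 10% FeCl3-soaked filter paper was applied to the exposed abdominal aorta between two sutures for 10 min. The clot matured 15 min, sutures were tightened, and thrombus wet and dry weights recorded.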

[12] = Thromboplastin-induced venous thrombosis model in rats; assay type: in vivo; conditions: 250 μg per rat
FXIa [13] = target: T1, FXIa; assay: FXIa inhibition with sub-optimal chromogenic substrate Spectrozyme TH; assay type: biochemical
FXIa [14] = target: T1, FXIa; assay: FXIa cleavage of macromolecular substrate FIX to FIXa; assay type: biochemical
Thrombin [15] = target: T2, Thrombin; assay: Thrombin inhibition with sub-optimal chromogenic substrate S-2366; assay type: biochemical
rat plasma = assay: APTT of rat plasma; assay type: biochemical
[16] = test system: human plasma deficient of antithrombin and heparin cofactor II; assay: Clotting of human plasma deficient of antithrombin or heparin cofactor II; assay type: biochemical; conditions: plasma deficient in antithrombin or heparin cofactor II
DEGR-FXIa [17] = target: T3, DEGR-FXIa; assay: Acrylamide quenching of dansyl fluorescence of DEGR-FXIa; assay type: binding; conditions: 2 μM SCI; acrylamide 0–800 mM
Outline: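 Dansyl-labelled active-site-blocked human FXIa (DEGR-FXIa) in 20 mM Tris-HCl, pH 7.4, 37 °C. Acrylamide (0–800 mM) was added sequentially with or without a fixed level of test compound. Dansyl emission was recorded with excitation at 345 nm. Data were fitted to linear or quadratic Stern–Volmer equations.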

[18] = test system: HT-29 colorectal cell line; conditions: HT-29, SCI as high as 100 μM; cited from earlier work

T1 sequence (P03951 388-625 limits assumed): as the sequence (P03951 388-625 limits assumed) above
T1 sequence (P03951 19-387 limits assumed): as the sequence (P03951 19-387 limits assumed) above

With sulfated chiro-inositol [SCI] the “potency relative to SPGG (better)” value (FXIa [1]; FXIa inhibition) was ~ 2 fold and 2 fold, the “efficacy of FXIa inhibition” value (FXIa [1]; S-2366, pH 7.4, 37 °C) was 100% and the IC50 (FXIa [1]; full length, wild type, purified human FXIa, S-2366, pH 7.4, 37 °C) was 0.28 ± 0.01 µM. For the same compound, the IC50 (FXIa [1]; read-out: potency of FXIa inhibition) was 0.28 µM and ~0.28 µM, the IC50 (Thrombin [2]) was over 40 µM and the IC50 (FXa) was over 40 µM. For the same compound, the IC50 (FVIIa/TF) was over 50 µM, the IC50 (FIXa) was over 65 µM and the IC50 (FXIIa) was over 50 µM. It also gave an IC50 (FXIIIa) of over 90 µM, an IC50 (Plasmin) of over 40 µM and an IC50 (Plasma Kallikrein) of over 65 µM. It also gave an IC50 (Trypsin) of over 50 µM, an IC50 (Chymotrypsin) of over 40 µM and an IC50 (rFXIa-FLWT) of 4.2 ± 0.6 µM. For the same compound, the “potency relative to rFXIa-FLWT” value (rFXIa-FLABS1) was “essentially identical”, the IC50 (rFXIa-FLABS1; full length FXIa missing A3 domain's HBS) was 3 ± 0.2 µM and the “reduction in efficacy relative to rFXIa-FLWT” value (rFXIa-FLABS2) was ~ 20%. The “weaker inhibition relative to rFXIa-FLWT” value (rFXIa-FLABS2) was ~ 5 fold, the IC50 (rFXIa-FLABS2; full length FXIa missing catalytic domain's HBS) was 20.7 ± 3.6 µM and the Kd (FXIa [3]; intrinsic fluorescence, pH 7.4, 37 °C) was 0.063 ± 0.011 µM. The “saturating increase in intrinsic fluorescence” value (FXIa [3]; pH 7.4, 37 °C) was 133%, the “stoichiometry of SCI binding to dimeric FXIa” value (FXIa [3]; spectrofluorometric titration) was 1.83±0.08 and the “increase in dansyl fluorescence” value (DEGR-FXIa [4]) was 152%. The Kd (DEGR-FXIa [4]; read-out: affinity (KD), dansyl fluorescence) was 0.025 µM, the “decrease of VMAX” value [5] was ~ 4 fold and the “VMAX in the presence of SCI” value ([5]; decreased from 52.1) was 14.2 mAU/min. The “increase of IC50 of FXIa inhibition with UFH” value (FXIa [6]) was ~ 6 fold, the reversibility with protamine (SCI–FXIa complex; protamine as antidote) was over 50% and the “concentration for 2-fold increase in APTT” value (human plasma [7]) was 32.2 µM. The “impact on the PT” value (human plasma [8]) was “minimal”, the “effect on plasma clotting times with FXI neutralizing antibody” value (plasma) was “did not significantly impact plasma clotting times” and the “effect on TEG parameters” value (human whole blood [9]) was “increase time to initial fibrin formation, while decrease all other parameters”. The “effect on HAS parameters” value (human whole blood [10]) was “reduced platelet contractile force and clot elastic modulus, whereas prolonged force onset time”, the blood loss (Rat tail bleeding; 250 μg/rat IV, n=15, PBS 147±29 mg) was 119 ± 41 mg and the tail bleeding time (Rat tail bleeding; 250 μg/rat, PBS 13±4) was 14 ± 4 min. For the same compound, the “blood loss and bleeding time” value (Mouse tail bleeding) was “much lower than that induced by enoxaparin”, the “wet weight of thrombus lower than negative control (PBS)” value ([11]; 250 μg per rat) was ~ 33% and the “wet weight of thrombus” value ([11]; 250 μg per rat, n=14, PBS 43.35±2.63 mg) was 28.85 ± 2.12 mg. For the same compound, the “decrease of average dry thrombus weight vs PBS” value ([11]; 500 or 2000 μg/animal) was 55–63%, the “decrease of average wet thrombus weight vs PBS” value ([11]; 500 or 2000 μg/animal) was 53–55% and the “reduction of average dry weight of thrombus” value [12] was 48%. For the same compound, the “wet weight of thrombus less than PBS group” value [12] was ~ 42%, the “wet weight of thrombus” value ([12]; n=13, PBS 38.61±3.56 mg) was 22.46 ± 1.14 mg and the “inhibition of FXIa with Spectrozyme TH” value (FXIa [13]) was “potent inhibition”. The “inhibition of FXIa cleavage of FIX to FIXa” value (FXIa [14]) was “dose-dependently inhibited”, the “inhibition of thrombin with S-2366” value (Thrombin [15]) was “essentially no inhibition” and the “effect on APTT of rat plasma” value (rat plasma) was “preferentially enhance APTT”. The “effect on APTT of serpin-deficient plasma” value [16] was “preferentially prolonged the APTT”, the “dansyl fluorescence of SCI–DEGR-FXIa complex on acrylamide addition” value (DEGR-FXIa [17]) was “remained invariant” and the “cellular toxicity (cell death)” value [18] was “No significant adverse effect”. For the same compound, the “highest dose studied relative to effective dose” value (Maximum tolerated dose; 25 mg/animal, no bleeding or cellular toxicity) was over 100 fold and the “tolerability (mobility, weight loss, bleeding)” value (Maximum tolerated dose; rats, 5, 10 and 25 mg per animal IV, n=3/group, 7 days observation) was “well tolerated”.
In the case of `O=S(=O)(O)OC[C@H]1O[C@@](COS(=O)(=O)O)(O[C@H]2O[C@H](COS(=O)(=O)O)[C@@H](OS(=O)(=O)O)[C@H](OS(=O)(=O)O)[C@H]2OS(=O)(=O)O)[C@@H](OS(=O)(=O)O)[C@@H]1OS(=O)(=O)O` [SOS, sucrose octasulfate], the “restoration potency (EC50)” value (SCI–FXIa complex) is reported as 750 µg/mL and the “restoration yield (ΔY) of FXIa activity” value (SCI–FXIa complex) is reported as ~ 39%.
With protamine sulfate the “restoration potency (EC50)” value (SCI–FXIa complex) was 14.0 µg/mL and the “restoration yield (ΔY) of FXIa activity” value (SCI–FXIa complex) was ~ 69%.
In the case of polybrene, the “restoration potency (EC50)” value (SCI–FXIa complex) is reported as 0.4 µg/mL and the “restoration yield (ΔY) of FXIa activity” value (SCI–FXIa complex) is reported as ~ 88%.
